Experimental data reported in ChEMBL document CHEMBL1152473, “Synthesis, characterization and antibacterial activity of some triazole Mannich bases carrying diphenylsulfone moieties” (2009).
Converted amounts (≈) assume the structure as drawn. The source made the active and inactive calls. No cut-off for these calls is given here.

Assays:
Type in all cases: functional
Staphylococcus aureus = test: Antibacterial activity against Staphylococcus aureus ATCC 12600 after 18 to 24 hrs by liquid broth method
Method in brief: (§1)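 Serial two-fold dilution in liquid broth in 96-well plates. Compounds were added from DMSO stock solutions to give final levels of 1024, 512, 256, 128, 64, 32, 16, 8, 4 and 2 (unit as printed unclear). Plates were incubated at 37 °C for 18–24 h.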

Pseudomonas aeruginosa = test: Antibacterial activity against Pseudomonas aeruginosa ATCC 9027 after 18 to 24 hrs by liquid broth method; method in brief: as §1
Citrobacter freundii = test: Antibacterial activity against Citrobacter freundii ATCC 8090 after 18 to 24 hrs by liquid broth method; method in brief: as §1
Acinetobacter baumannii = test: Antibacterial activity against Acinetobacter baumannii ATCC 19606 after 18 to 24 hrs by liquid broth method; details: ATCC 19606 = CIP 70.34 = JCM 6841; method in brief: as §1
[1] = system: Staphylococcus epidermidis; test: Antibacterial activity against Staphylococcus epidermidis ATCC 14990 after 18 to 24 hrs by liquid broth method; method in brief: as §1
Enterococcus faecalis = test: Antibacterial activity against Enterococcus faecalis ATCC 19433 after 18 to 24 hrs by liquid broth method; method in brief: as §1
Bacillus subtilis = test: Antibacterial activity against Bacillus subtilis ATCC 6633 after 18 to 24 hrs by liquid broth method; method in brief: as §1

SMILES | MIC (Staphylococcus aureus) | MIC (Pseudomonas aeruginosa) | MIC (Citrobacter freundii) | MIC (Acinetobacter baumannii) | MIC [1] | MIC (Enterococcus faecalis) | MIC (Bacillus subtilis)
CCCn1c(-c2ccc(S(=O)(=O)c3ccc(Cl)cc3)cc2)nn(CN2CCOCC2)c1=S | inactive | > 1020 µg/mL | 256 µg/mL (≈ 519 µM) | > 1020 µg/mL | inactive | 1020 µg/mL (≈ 2080 µM) | > 1020 µg/mL
CN(C)c1ccc(/C=N/n2c(-c3ccc(S(=O)(=O)c4ccccc4)cc3)n[nH]c2=S)cc1 | 1020 µg/mL (≈ 2210 µM) | > 1020 µg/mL | inactive | 512 µg/mL (≈ 1100 µM) | inactive | inactive | 64 µg/mL (≈ 138 µM)
CCCn1c(S)nnc1-c1ccc(S(=O)(=O)c2ccc(Cl)cc2)cc1 | 512 µg/mL (≈ 1300 µM) | inactive | 512 µg/mL (≈ 1300 µM) | > 1020 µg/mL | inactive | > 1020 µg/mL | 1020 µg/mL (≈ 2600 µM)
O=S(=O)(c1ccccc1)c1ccc(-c2n[nH]c(=S)n2/N=C/c2ccco2)cc1 | 512 µg/mL (≈ 1250 µM) | 256 µg/mL (≈ 624 µM) | inactive | 128 µg/mL (≈ 312 µM) | inactive | inactive | inactive
O=S(=O)(c1ccc(Cl)cc1)c1ccc(-c2n[nH]c(=S)n2/N=C/c2ccccc2)cc1 | 1020 µg/mL (≈ 2250 µM) | 512 µg/mL (≈ 1130 µM) | inactive | 512 µg/mL (≈ 1130 µM) | 1020 µg/mL (≈ 2250 µM) | inactive | inactive
CCCn1c(S)nnc1-c1ccc(S(=O)(=O)c2ccccc2)cc1 | > 1020 µg/mL | > 1020 µg/mL | > 1020 µg/mL | > 1020 µg/mL | > 1020 µg/mL | > 1020 µg/mL | > 1020 µg/mL
CCCn1c(-c2ccc(S(=O)(=O)c3ccccc3)cc2)nn(CN2CCOCC2)c1=S | inactive | > 1020 µg/mL | 512 µg/mL (≈ 1120 µM) | > 1020 µg/mL | > 1020 µg/mL | 1020 µg/mL (≈ 2230 µM) | > 1020 µg/mL
CCCn1c(S)nnc1-c1ccc(S(=O)(=O)c2ccc(Br)cc2)cc1 | 256 µg/mL (≈ 584 µM) | inactive | 256 µg/mL (≈ 584 µM) | 1020 µg/mL (≈ 2340 µM) | inactive | > 1020 µg/mL | 1020 µg/mL (≈ 2340 µM)
O=S(=O)(c1ccccc1)c1ccc(-c2nn(CN3CCOCC3)c(=S)n2/N=C/c2ccco2)cc1 | 512 µg/mL (≈ 1000 µM) | 512 µg/mL (≈ 1000 µM) | > 1020 µg/mL | 512 µg/mL (≈ 1000 µM) | inactive | 512 µg/mL (≈ 1000 µM) | 1020 µg/mL (≈ 2010 µM)
Nn1c(-c2ccc(S(=O)(=O)c3ccccc3)cc2)n[nH]c1=S | 512 µg/mL (≈ 1540 µM) | > 1020 µg/mL | > 1020 µg/mL | 512 µg/mL (≈ 1540 µM) | 128 µg/mL (≈ 385 µM) | > 1020 µg/mL | 1020 µg/mL (≈ 3080 µM)
